Test results: ChEMBL document CHEMBL1770123, “SPF32629A and SPF32629B: enantioselective synthesis, determination of absolute configuration, cytotoxicity and antibacterial evaluation” (Eur J Med Chem, 2011)
Values after ≈ are worked out from the molar mass of the structure shown. Active and inactive are the calls of the source. The rule behind the calls is not given here.

Key:
[1] = test system: A549; assay: Cytotoxicity against human A549 cells assessed as cell death at 1 ug after 48 hrs by MTT assay; assay type: functional
Procedure, shortened: (§1)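 A549 cells were grown in DMEM with 2 mmol L-glutamine, 10% FBS, penicillin (50 IU/mL) and streptomycin, at 37 °C and 5% CO2. 1×10^4 cells/well were plated and treated 24 h later with compound diluted in medium for 48 h. Controls were DMSO-matched and untreated wells. MTT 0.4 mg/mL in PBS was added for 4 h in the dark, then DMSO for 4 h. A540 was read and reported as % live cells relative to untreated.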

[2] = test system: A549; assay: Cytotoxicity against human A549 cells assessed as cell death at 2 ug after 48 hrs by MTT assay; assay type: functional; procedure, shortened: as §1
[3] = test system: A549; assay: Cytotoxicity against human A549 cells assessed as cell death at 5 ug after 48 hrs by MTT assay; assay type: functional; procedure, shortened: as §1
[4] = test system: A549; assay: Cytotoxicity against human A549 cells assessed as cell death at 10 ug after 48 hrs by MTT assay; assay type: functional; procedure, shortened: as §1
[5] = test system: A549; assay: Cytotoxicity against human A549 cells assessed as cell death at 25 ug after 48 hrs by MTT assay; assay type: functional; procedure, shortened: as §1
[6] = test system: A549; assay: Cytotoxicity against human A549 cells after 48 hrs by MTT assay; assay type: functional, cell-based; details: A549, 48 h
Procedure, shortened: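 A549 cells were kept in DMEM with 2 mM L-glutamine, 10% FBS, penicillin 50 IU/mL and streptomycin at 37 °C under 5% CO2. 1×10^4 cells per well were treated 24 h after seeding with compounds diluted in medium for 48 h. MTT (0.4 mg/mL in PBS) was added for 4 h in the dark, formazan was dissolved in DMSO for 4 h and absorbance read at 540 nm. Viability was expressed as % of untreated cells, and IC50 was derived.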

[7] = test system: Escherichia coli; assay: Antimicrobial activity against Escherichia coli at 500 ug/disc after 24 hrs by disc diffusion method; assay type: functional
[8] = test system: Escherichia coli; assay: Antimicrobial activity against Escherichia coli at 1000 ug/disc after 24 hrs by disc diffusion method; assay type: functional
[9] = test system: Bacillus subtilis; assay: Antimicrobial activity against Bacillus subtilis at 500 ug/disc after 24 hrs by disc diffusion method; assay type: functional
[10] = test system: Bacillus subtilis; assay: Antimicrobial activity against Bacillus subtilis at 1000 ug/disc after 24 hrs by disc diffusion method; assay type: functional
[11] = test system: Staphylococcus epidermidis; assay: Antimicrobial activity against Staphylococcus epidermidis at 500 ug/disc after 24 hrs by disc diffusion method; assay type: functional
[12] = test system: Staphylococcus epidermidis; assay: Antimicrobial activity against Staphylococcus epidermidis at 1000 ug/disc after 24 hrs by disc diffusion method; assay type: functional
[13] = test system: Klebsiella pneumoniae; assay: Antimicrobial activity against Klebsiella pneumoniae at 500 ug/disc after 24 hrs by disc diffusion method; assay type: functional
[14] = test system: Klebsiella pneumoniae; assay: Antimicrobial activity against Klebsiella pneumoniae at 1000 ug/disc after 24 hrs by disc diffusion method; assay type: functional
[15] = test system: Listeria monocytogenes; assay: Antimicrobial activity against Listeria monocytogenes at 500 ug/disc after 24 hrs by disc diffusion method; assay type: functional
[16] = test system: Listeria monocytogenes; assay: Antimicrobial activity against Listeria monocytogenes at 1000 ug/disc after 24 hrs by disc diffusion method; assay type: functional
[17] = test system: Salmonella typhimurium; assay: Antimicrobial activity against Salmonella Typhimurium at 500 ug/disc after 24 hrs by disc diffusion method; assay type: functional
[18] = test system: Salmonella typhimurium; assay: Antimicrobial activity against Salmonella Typhimurium at 1000 ug/disc after 24 hrs by disc diffusion method; assay type: functional
[19] = test system: Staphylococcus aureus; assay: Antimicrobial activity against Staphylococcus aureus at 500 ug/disc after 24 hrs by disc diffusion method; assay type: functional
Procedure, shortened: (§2)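 Disc diffusion on 2.4% Mueller-Hinton agar inoculated with the strain. Paper discs 6 mm across were loaded with test compound and placed on the agar. Plates were incubated at 37 °C for 24 h. Read-out was the diameter of the inhibition zone in mm.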

[20] = test system: Staphylococcus aureus; assay: Antimicrobial activity against Staphylococcus aureus at 1000 ug/disc after 24 hrs by disc diffusion method; assay type: functional
[21] = test system: Staphylococcus aureus; assay: Antimicrobial activity against methicillin-resistant Staphylococcus aureus strain 1 TB3G at 500 ug/disc after 24 hrs by disc diffusion method; assay type: functional; procedure, shortened: as §2
[22] = test system: Staphylococcus aureus; assay: Antimicrobial activity against methicillin-resistant Staphylococcus aureus strain 1 TB3G at 1000 ug/disc after 24 hrs by disc diffusion method; assay type: functional; procedure, shortened: as §2
[23] = test system: Staphylococcus aureus; assay: Antimicrobial activity against methicillin-resistant Staphylococcus aureus strain 2 TB4G at 500 ug/disc after 24 hrs by disc diffusion method; assay type: functional; procedure, shortened: as §2
[24] = test system: Staphylococcus aureus; assay: Antimicrobial activity against methicillin-resistant Staphylococcus aureus strain 2 TB4G at 1000 ug/disc after 24 hrs by disc diffusion method; assay type: functional; procedure, shortened: as §2
[25] = test system: Staphylococcus aureus; assay: Antimicrobial activity against methicillin-resistant Staphylococcus aureus strain 4 TB5G at 500 ug/disc after 24 hrs by disc diffusion method; assay type: functional; procedure, shortened: as §2
[26] = test system: Staphylococcus aureus; assay: Antimicrobial activity against methicillin-resistant Staphylococcus aureus strain 4 TB5G at 1000 ug/disc after 24 hrs by disc diffusion method; assay type: functional; procedure, shortened: as §2
[27] = biological target: T1, Chymase (Homo sapiens, UniProt P23946); assay: Inhibition of human chymase
T1 sequence (P23946 whole entry): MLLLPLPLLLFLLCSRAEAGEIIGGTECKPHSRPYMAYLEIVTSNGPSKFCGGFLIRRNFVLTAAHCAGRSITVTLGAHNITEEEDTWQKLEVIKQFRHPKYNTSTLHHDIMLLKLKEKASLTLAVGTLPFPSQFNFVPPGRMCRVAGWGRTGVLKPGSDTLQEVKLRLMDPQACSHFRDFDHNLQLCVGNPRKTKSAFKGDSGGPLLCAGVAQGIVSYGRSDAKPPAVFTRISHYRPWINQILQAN

[28] = Inhibition of human elastase
[29] = Salmonella enterica subsp. enterica serovar Typhimurium
[30] = Salmonella enterica, read-out: DIZ

| SMILES | Activity [1] [%] | Activity [2] [%] | Activity [3] [%] | Activity [4] [%] | Activity [5] [%] | IC50 [6] [µM] | diameter of the inhibition zone (DIZ) [11] | diameter of the inhibition zone (DIZ) [15] | diameter of the inhibition zone (DIZ) [16] | diameter of the inhibition zone (DIZ) [19] | diameter of the inhibition zone (DIZ) [20] | diameter of the inhibition zone (DIZ) [21] | diameter of the inhibition zone (DIZ) [22] | diameter of the inhibition zone (DIZ) [25] | diameter of the inhibition zone (DIZ) [26] | other results |
| --- | --- | --- | --- | --- | --- | --- | --- | --- | --- | --- | --- | --- | --- | --- | --- | --- |
| COc1cc([C@@H]2c3cc4c(cc3[C@@H](O[C@@H]3O[C@@H]5CO[C@@H](C)O[C@H]5[C@H](O)[C@H]3O)[C@H]3COC(=O)[C@H]23)OCO4)cc(OC)c1O [ETOPOSIDE] | 5.54 | 9.12 | 25.91 | 55.33 | 69.48 | 11 |  |  |  |  |  |  |  |  |  |  |
| CC(C)CC(=O)O[C@@H](c1ccccc1)c1cc(O)cc(=O)[nH]1 | 9.96 | 27.71 | 38.96 | 47.62 | 63.2 | 11 | inactive | inactive | inactive | inactive | inactive | inactive | inactive | inactive | inactive | zone of inhibition at 500 µg/disc ([7]; read-out: DIZ): 16 mm; zone of inhibition at 1000 µg/disc ([8]; read-out: DIZ): 26 mm; zone of inhibition at 500 µg/disc ([9]; read-out: DIZ): 13 mm; zone of inhibition at 1000 µg/disc ([10]; read-out: DIZ): 23 mm; diameter of the inhibition zone (DIZ) [12]: inactive; zone of inhibition at 500 µg/disc ([13]; read-out: DIZ): 15 mm; zone of inhibition at 1000 µg/disc ([14]; read-out: DIZ): 25 mm; diameter of the inhibition zone (DIZ) [17, 29]: inactive; diameter of the inhibition zone (DIZ) [18, 29]: inactive; zone of inhibition at 500 µg/disc ([23]; read-out: DIZ): 14 mm; zone of inhibition at 1000 µg/disc ([24]; read-out: DIZ): 26 mm |
| CC(C)CC(=O)OC(c1ccccc1)c1cc(O)cc(=O)[nH]1 (racemic) | 8.22 | 25.54 | 37.22 | 50.21 | 74.02 | 28 | inactive | inactive | inactive | inactive | inactive | inactive | inactive | inactive | inactive | IC50 [27]: 0.83 µM; IC50 [28]: 4.9 µg/mL (≈ 16.3 µM); diameter of the inhibition zone (DIZ) [7]: inactive; diameter of the inhibition zone (DIZ) [8]: inactive; diameter of the inhibition zone (DIZ) [9]: inactive; diameter of the inhibition zone (DIZ) [10]: inactive; zone of inhibition at 1000 µg/disc ([12]; read-out: DIZ): 9 mm; diameter of the inhibition zone (DIZ) [13]: inactive; diameter of the inhibition zone (DIZ) [14]: inactive; zone of inhibition at 500 µg/disc [17, 30]: 7 mm; zone of inhibition at 1000 µg/disc [18, 30]: 13 mm; diameter of the inhibition zone (DIZ) [23]: inactive; diameter of the inhibition zone (DIZ) [24]: inactive |
